Laboratory results: ChEMBL document CHEMBL1145563, “Monoglycerides from the brown alga Sargassum sagamianum: Isolation, synthesis, and biological activity” (Bioorg Med Chem Lett, 2008)
One block for each molecule: values may come before it.

Tests used:
[1] = molecular target: T1, Phospholipase A2, membrane associated (Homo sapiens) (UniProt P14555); test: Inhibition of sPLA2-2A at 10 uM by coupled enzyme assay
T1 sequence (whole entry): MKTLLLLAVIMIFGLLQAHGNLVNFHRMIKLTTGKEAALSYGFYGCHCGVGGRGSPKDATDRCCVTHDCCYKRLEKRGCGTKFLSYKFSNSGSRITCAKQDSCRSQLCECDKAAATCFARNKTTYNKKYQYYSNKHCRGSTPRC
Summary of the method: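 Phospholipase A2 activity measured by a coupled enzyme assay with DL-PC as substrate and lipoxygenase as the coupling enzyme. Percent inhibition given as mean of three experiments.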

[2] = molecular target: T2, Prostaglandin G/H synthase 2 (Homo sapiens) (UniProt P35354); test: Inhibition of COX2 at 50 uM
T2 sequence (whole entry): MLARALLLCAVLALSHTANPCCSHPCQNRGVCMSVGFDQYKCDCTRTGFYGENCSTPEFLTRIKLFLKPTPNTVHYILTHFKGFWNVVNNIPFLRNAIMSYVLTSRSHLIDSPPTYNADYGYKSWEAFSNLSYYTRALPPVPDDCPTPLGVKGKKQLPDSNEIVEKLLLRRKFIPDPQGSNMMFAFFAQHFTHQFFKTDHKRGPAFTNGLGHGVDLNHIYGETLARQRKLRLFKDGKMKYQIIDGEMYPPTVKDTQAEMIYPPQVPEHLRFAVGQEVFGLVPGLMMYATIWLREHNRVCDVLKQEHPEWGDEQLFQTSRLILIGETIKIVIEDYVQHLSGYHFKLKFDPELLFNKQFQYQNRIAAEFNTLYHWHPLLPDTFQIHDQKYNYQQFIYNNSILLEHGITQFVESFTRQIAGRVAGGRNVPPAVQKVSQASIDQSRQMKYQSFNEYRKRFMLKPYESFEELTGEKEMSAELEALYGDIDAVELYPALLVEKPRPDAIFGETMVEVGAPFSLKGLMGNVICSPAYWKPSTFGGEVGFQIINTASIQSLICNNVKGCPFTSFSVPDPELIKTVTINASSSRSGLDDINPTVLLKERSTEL
Summary of the method: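 COX-2 activity followed as PGE2 in the medium, measured in triplicate by enzyme immunoassay: samples, enzymatic tracer and specific antiserum incubated overnight at 4 °C, plates washed, Ellman's reagent added, absorbance at 414 nm read after 1–3 h. PGE2 read from a 50–0.39 pg/mL standard curve. Percent inhibition given as mean of three experiments.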

Structure (SMILES): CCCCCCCC/C=C\CCCCCCCC(=O)OCC(O)CO (stereo unspecified)
inhibition [2]: 24.7%
inhibition [1]: 60.6%

Structure (SMILES): CCCCC/C=C\C/C=C\C/C=C\CCCCC(=O)OCC(O)CO (stereo unspecified)
inhibition [2]: -6.5%
inhibition [1]: 38.8%

Structure (SMILES): CCCCC/C=C/C/C=C\C/C=C/C/C=C/CCCC(=O)OCC(O)CO (stereo unspecified)
inhibition [1]: 33.6%

Structure (SMILES): CC/C=C\C/C=C\C/C=C\CCCCCCCC(=O)OCC(O)CO (stereo unspecified)
inhibition [1]: 32%

Structure (SMILES): CC/C=C/C/C=C/C/C=C\C/C=C/C/C=C/CCCC(=O)OCC(O)CO (stereo unspecified)
inhibition [2]: 71.9%
inhibition [1]: 37.4%

Other lines, results leading:

inhibition [1]: 53.9%
Structure (SMILES): CCCCC/C=C/C/C=C\C/C=C/CCCCCCC(=O)OCC(O)CO (stereo unspecified)

inhibition [2]: 20.5%
inhibition [1]: 38.1%
Structure (SMILES): CCCCC/C=C/C/C=C\CCCCCCCC(=O)OCC(O)CO (stereo unspecified)

inhibition [2]: 16.5%
inhibition [1]: 32.8%
Structure (SMILES): CCCCCCCCCCCCCCCCCC(=O)OCC(O)CO (stereo unspecified)

inhibition [2]: 74.2%
inhibition [1]: 41.7%
Structure (SMILES): CC/C=C/C/C=C/C/C=C/C/C=C\C/C=C/C/C=C/CCC(=O)OCC(O)CO (stereo unspecified)

inhibition [2]: 35.6%
inhibition [1]: 26.1%
Structure (SMILES): CC/C=C/C/C=C/C/C=C\C/C=C/CCCCC(=O)OC[C@@H](O)CO

inhibition [2]: 86.8%
inhibition [1]: 37.9%
Structure (SMILES): CCCCC/C=C/C/C=C/C/C=C\C/C=C/CCCCCC(=O)OCC(O)CO (stereo unspecified)

inhibition [2]: 92.9%
inhibition [1]: 37.4%
Structure (SMILES): CC/C=C/C/C=C/C/C=C/C/C=C\C/C=C/CCCCCC(=O)OCC(O)CO (stereo unspecified)
